# Published values from different studies.
# Read-out: metabolic stability
# Species: rat
# Sample: liver microsomes
Structure (SMILES),setting,half-life [min]
CCN(CC)Cc1ccc2cc(COC(=O)Nc3ccc(C(=O)NO)cc3)ccc2c1,pH 7.4,92.9
O=C1CCC(N2Cc3cc(C4CCN(Cc5ccccc5)CC4)ccc3C2=O)C(=O)N1 (centres unmarked),1 µM,> 60
N#Cc1ccc(C[C@H](Nc2ncc(-c3ccc(F)cc3)o2)C(=O)N2CCc3ccccc32)cc1,"10 µM, pH 7.4",43
Cc1[nH]c(C)c(S(=O)(=O)Nc2ccc(C(F)(F)F)c(Cl)c2Cl)c1C(=O)N1CCC(F)(F)C1,,32
NCc1ccc(-c2nn(Cc3ccncc3)c3ccccc23)o1,"1 µM, pH 7.4",~17
N#Cc1ccc(C[C@H](Nc2c(Nc3ccc(F)cc3)c(=O)c2=O)C(=O)N2CCc3ccccc32)cc1,"10 µM, pH 7.4",20
C=CCn1c(=O)c2cnc(Nc3ccc(N4CCN(C)CC4)cc3)nc2n1-c1ccc2c(n1)[C@@](O)(CC)CC2,,79
COc1cc(-c2cc(C(C)=O)n3ccccc23)c(OC)cc1Cn1ccnc1,"1 µM, pH 7.4",94.3
COc1ncccc1Cn1nc(-c2ccc(CO)o2)c2ccccc21,"1 µM, pH 7.4",6
N#Cc1ccc(C[C@H](Nc2nnc(-c3ccc(Br)cc3)o2)C(=O)N2CCc3ccccc32)cc1,"10 µM, pH 7.4",27
OCc1ccc(-c2nn(Cc3ccccn3)c3cccnc23)o1,"1 µM, pH 7.4",> 30
O=C(Nc1ccc(OC(F)(F)Cl)cc1)c1cnc(N2CC[C@@H](O)C2)c(-c2ccn[nH]2)c1,"1 µM, pH 7.4",179
N#Cc1ccc(C[C@H](Nc2nnc(-c3ccc(Br)cc3)s2)C(=O)N2CCc3ccccc32)cc1,"10 µM, pH 7.4",15
NCc1ccc(-c2nn(Cc3ccccc3)c3ccccc23)o1,,85
